Laboratory results from ChEMBL document CHEMBL1671778, “Synthesis and serotonin transporter activity of 1,3-bis(aryl)-2-nitro-1-propenes as a new class of anticancer agents” (Bioorg Med Chem, 2011).
The source made the active and inactive calls. The calls are words filed in the database; no cut-off is given here.

Assays:
SH-SY5Y [1] = test: Cytotoxicity against human SH-SY5Y cells expressing human SERT assessed as decrease in cell viability after 48 hrs neutral red dye assay; assay type: functional, cell-based
DG-75 [2] = test: Cytotoxicity against human chemoresistant DG75 cells expressing SERT assessed as decrease in cell viability 10 or 50 uM after 72 hrs Alamar blue assay; assay type: functional, cell-based; settings: DG-75, 72 h
How it was run: (§1)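 1-5x10^4 cells/200 µl given 10 or 50 µM for 24 h (MUTU-I, MDA-MB231, PBMC) or […]. Alamar Blue at 37 °C in the dark 4-6 h, then fluorescence read with 544/590 nm. Media-only background subtracted; untreated cells set as 100% viability. Mean of six points (triplicate, two independent days). PBMCs from a healthy donor, isolated by ficoll density separation.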

HEK293 [3] = test: Cytotoxicity against human HEK293 cells assessed as decrease in cell viability after 48 hrs neutral red dye assay; assay type: functional, cell-based; settings: HEK293, 48 h
How it was run: (§2)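 5x10^4 cells/well grown to sub-confluence (24-36 h), then exposed to compound 48 h. Neutral red dye 3+1 h, solubilised in 50% ethanol/1% acetic acid, absorbance 540 nm (690 nm background). Viability as percent of vehicle-treated cells; pEC50 by non-linear sigmoidal regression over 4 concentrations, triplicate on two independent days. Controls 30 mM sodium azide, 2% Triton-X. HEK293-hSERT cells kept in Geneticin, used up to 30 passages.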

HEK293 [4] = test: Cytotoxicity against human HEK293 cells expressing human SERT assessed as decrease in cell viability after 48 hrs neutral red dye assay; assay type: functional, cell-based; settings: HEK293, 48 h; how it was run: as §2
[5] = target: T1, Sodium-dependent serotonin transporter (Homo sapiens, UniProt P31645); test: Inhibition of [3H]-serotonin reuptake at human SERT expressed in HEK293 cells after 15 to 20 mins by fluorescence neurotransmitter transporter assay; assay type: cell-based
Target sequence in this assay (P31645 whole entry): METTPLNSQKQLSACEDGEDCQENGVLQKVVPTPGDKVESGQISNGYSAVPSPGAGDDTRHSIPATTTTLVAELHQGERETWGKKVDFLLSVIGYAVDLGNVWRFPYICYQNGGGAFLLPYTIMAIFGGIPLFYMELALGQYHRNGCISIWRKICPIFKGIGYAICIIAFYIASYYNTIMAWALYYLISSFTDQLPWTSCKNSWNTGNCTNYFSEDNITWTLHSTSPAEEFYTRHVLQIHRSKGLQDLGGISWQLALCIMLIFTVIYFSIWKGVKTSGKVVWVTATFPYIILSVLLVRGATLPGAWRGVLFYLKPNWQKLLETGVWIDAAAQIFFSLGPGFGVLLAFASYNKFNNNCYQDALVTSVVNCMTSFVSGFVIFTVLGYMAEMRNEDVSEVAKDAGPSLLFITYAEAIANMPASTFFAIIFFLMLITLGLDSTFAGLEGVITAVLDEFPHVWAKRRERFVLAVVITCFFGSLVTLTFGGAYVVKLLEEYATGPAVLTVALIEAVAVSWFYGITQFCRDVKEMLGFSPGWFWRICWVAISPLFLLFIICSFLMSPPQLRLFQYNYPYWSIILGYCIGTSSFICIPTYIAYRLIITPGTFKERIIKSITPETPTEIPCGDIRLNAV

SH-SY5Y [6] = test: Antiproliferative activity against human SH-SY5Y cells after 24 hrs Alamar blue assay; assay type: functional, cell-based
How it was run: (§3)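 Alamar Blue viability: 1-5x10^4 cells/well treated 24 h, then Alamar Blue (pre-warmed) 4-6 h at 37 °C in the dark. Fluorescence read at 590 nm (excitation 544 nm), background of medium plus dye subtracted, untreated cells = 100% viability. Miconazole 10 µM as cell-death control. Range 1 µM-1 mM, triplicate on two independent days. pEC50 from non-linear sigmoidal regression.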

[7] = Antiproliferative activity against human chemosensitive MUTU-I cells after 24 hrs Alamar blue assay; assay type: functional, cell-based; how it was run: as §3
DG-75 [8] = test: Antiproliferative activity against human DG75 cells after 24 hrs Alamar blue assay; assay type: functional, cell-based; settings: DG-75, 24 h; how it was run: as §3
[9] = target: T1, Sodium-dependent serotonin transporter; settings: HEK293, at 100 µM
Target sequence in this assay (P31645 whole entry, looked up): as the sequence (P31645 whole entry) above

[10] = target: T1, Sodium-dependent serotonin transporter; settings: HEK293, at 1 µM
Target sequence in this assay (P31645 whole entry, looked up): as the sequence (P31645 whole entry) above

[11] = Induction of apoptosis in human chemosensitive MUTU-I cells assessed as accumulation at pre-G1 phase at 10 uM by propidium iodide FACS analysis; assay type: functional
How it was run: (§4)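 750,000 MUTU-I cells per sample treated for the stated time, then harvested (300 ×g, 5 min), washed in ice-cold PBS and fixed overnight at 4 °C in 70% ethanol. Stained with RNase A and propidium iodide, 30 min at 37 °C in the dark. Flow cytometry counted 10,000 gated cells for cell-cycle phases. Taxol 10 µM as positive control.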

MUTU-I [12] = test: Induction of apoptosis in human chemosensitive MUTU-I cells assessed as caspase 3/7 activation at 10 uM after 5 hrs; assay type: functional, cell-based
How it was run: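 Caspase 3/7 activity by homogeneous fluorogenic kit: 0.5x10^5 cells exposed to compound (10 µM) for 5 h, then 100 µl Z-DEVD-R110 substrate added. After 2 h, cleaved substrate measured at 521 nm (excitation 499 nm).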

MUTU-I [13] = test: Induction of apoptosis in human chemosensitive MUTU-I cells assessed as induction of PARP cleavage at 10 uM after 8 hrs; assay type: functional, cell-based
How it was run: (§5)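 PARP cleavage by Western blot: 5x10^6 cells pelleted (500 ×g, 5 min), washed, and lysed in Laemmli buffer with protease inhibitors. Lysates run on 8% SDS-PAGE, transferred to PVDF, and probed with anti-PARP detecting full-length 113 kDa and cleaved 85 kDa forms. HRP secondary antibody, chemiluminescence detection.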

MUTU-I [14] = test: Induction of apoptosis in human chemosensitive MUTU-I cells assessed as chromatin condensation and membrane bledding at 10 uM after 8 hrs; assay type: functional, cell-based
How it was run: (§6)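 Cells at 3x10^5 cells/mL exposed for 4 h or 8 h. 150 µl aliquots were cytocentrifuged onto slides (500 ×g, 2 min), air-dried, methanol-fixed, and stained with eosin Y and methylene blue. Morphology was examined by light microscopy at 60x.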

MUTU-I [15] = test: Induction of apoptosis in human chemosensitive MUTU-I cells assessed as caspase 3/7 activation at 10 uM after 4 hrs; assay type: functional, cell-based
MUTU-I [16] = test: Induction of apoptosis in human chemosensitive MUTU-I cells assessed as induction of PARP cleavage at 10 uM after 4 hrs; assay type: functional, cell-based; how it was run: as §5
MUTU-I [17] = test: Induction of apoptosis in human chemosensitive MUTU-I cells assessed as chromatin condensation and membrane bledding at 10 uM after 4 hrs; assay type: functional, cell-based; how it was run: as §6
[18] = target: T2, Tyrosine-protein phosphatase non-receptor type 1 (Homo sapiens) (UniProt P18031); test: Inhibition of human recombinant PTP1B in chemosensitive MUTU-I cells after 30 mins; assay type: cell-based
T2 sequence (whole entry): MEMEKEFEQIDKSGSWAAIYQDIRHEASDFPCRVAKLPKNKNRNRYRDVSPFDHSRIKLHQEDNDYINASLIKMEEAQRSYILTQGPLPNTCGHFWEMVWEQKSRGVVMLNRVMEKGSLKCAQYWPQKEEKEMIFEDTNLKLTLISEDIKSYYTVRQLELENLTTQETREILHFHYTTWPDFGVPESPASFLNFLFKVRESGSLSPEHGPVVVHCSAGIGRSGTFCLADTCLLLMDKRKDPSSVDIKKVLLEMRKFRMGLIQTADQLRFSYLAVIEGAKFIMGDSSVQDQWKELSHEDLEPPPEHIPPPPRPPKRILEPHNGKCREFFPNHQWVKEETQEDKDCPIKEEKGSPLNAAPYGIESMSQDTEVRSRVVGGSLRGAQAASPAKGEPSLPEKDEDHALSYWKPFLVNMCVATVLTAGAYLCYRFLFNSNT
How it was run: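 Recombinant PTP1B expressed in E. coli, incubated with compound and a phosphopeptide substrate for 30 min at 30 °C. Released phosphate detected by malachite green at 620 nm and quantified against a phosphate standard curve. Suramin as positive control.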

Tubulin (Homo sapiens) = Tubulin (Homo sapiens) (UniProt P68371+Q9H4B7+P0DPH7+P68366+Q13509+Q71U36+P04350+Q3ZCM7+P07437+P68363+Q9BQE3+Q6PEY2+Q13885+Q9BVA1+Q9BUF5); test: Inhibition of tubulin polymerisation in human chemosensitive MUTU-I cells after 30 mins; assay type: cell-based
MUTU-I [19] = test: Induction of apoptosis in human chemosensitive MUTU-I cells assessed as accumulation at G2/M phase after 2 to 8 hrs by propidium iodide FACS analysis relative to taxol; assay type: functional, cell-based; how it was run: as §4
PBMC = test: Cytotoxicity against human PBMC cells assessed as decrease in cell viability 10 or 50 uM after 24 hrs Alamar blue assay; assay type: cell-based; how it was run: as §1

| Structure (SMILES) | EC50 (SH-SY5Y [1]) [µM] | EC50 (DG-75 [2]) [µM] | EC50 (HEK293 [3]) [µM] | EC50 (HEK293 [4]) [µM] | EC50 (SH-SY5Y [6]) [µM] | EC50 [7] [µM] | EC50 (DG-75 [8]) [µM] | inhibition [9] [%] | inhibition [10] [%] | further results |
| --- | --- | --- | --- | --- | --- | --- | --- | --- | --- | --- |
| CNC(C)Cc1ccc2c(c1)OCO2 (configuration not stated) [MIDOMAFETAMINE] | > 10000 | 31.6 | 251 | 501 |  |  |  |  |  | IC50 [5]: 1.1 µM |
| ON=C(Cc1ccc2c(c1)OCO2)Cc1ccc2c(c1)OCO2 |  |  |  |  | 63.1 | 25.1 | 50.1 |  |  |  |
| CSc1ccc(CC(Cc2ccc(SC)cc2)NC(C)=O)cc1 | 3980 | 3980 |  | 39.8 | 15800 | 158 | 398 | 28 | 0 |  |
| CCNC(Cc1ccc(SC)cc1)Cc1ccc(SC)cc1 | 15.8 | 12.6 | 1260 | 25.1 |  |  |  | 92 | 31 | IC50 [5]: 2.2 µM |
| CN(C)CCCC1(c2ccc(F)cc2)OCc2cc(C#N)ccc21 (configuration not stated) [CITALOPRAM] | 25.1 | 12.6 | 15.8 |  |  |  |  |  |  |  |
| OC(Cc1ccc2c(c1)OCO2)Cc1ccc2c(c1)OCO2 |  |  |  |  | 158 | 39.8 | 126 |  |  |  |
| COc1ccc(/C=C(/Cc2ccc(OC)cc2)[N+](=O)[O-])cc1 |  |  |  |  | 12.6 | 2.51 | 12.6 | 10 | 25 | Activity [11]: 32%; Activity (MUTU-I [12]): Active; Activity (MUTU-I [13]): Active; Activity (MUTU-I [14]): Active; Activity (MUTU-I [15]): Active; Activity (MUTU-I [16]): Active; Activity (MUTU-I [17]): Active; inhibition [18]: inactive; inhibition (Tubulin (Homo sapiens)): inactive; Activity (MUTU-I [19]): Active |
| O=[N+]([O-])/C(=C\c1ccc(Cl)cc1)Cc1ccc(Cl)cc1Cl |  |  |  |  | 25.1 | 3.16 | 3.16 |  |  |  |
| CSc1ccc(/C=C(/Cc2ccc(SC)cc2)[N+](=O)[O-])cc1 |  |  |  |  | 20 | 3.16 | 39.8 | 18 | 25 | Activity [11]: 50%; Activity (MUTU-I [12]): Active; Activity (MUTU-I [13]): Active; Activity (MUTU-I [14]): Active; Activity (MUTU-I [15]): Active; Activity (MUTU-I [16]): Active; Activity (MUTU-I [17]): Active; inhibition [18]: inactive; inhibition (Tubulin (Homo sapiens)): inactive; Activity (MUTU-I [19]): Active |
| COc1ccc(CC(N)Cc2ccc(OC)cc2)cc1 | 20 | 20 | 31.6 | 25.1 | 20 | 794 | 398 | 65 | 11 |  |
| CC(=O)NC(Cc1ccc2c(c1)OCO2)Cc1ccc2c(c1)OCO2 | > 10000 | 1260 | 3980 | > 10000 |  |  |  |  |  |  |
| CC(N)Cc1ccc2c(c1)OCO2 (configuration not stated) [TENAMFETAMINE] | > 10000 | 2000 | 316 | 631 |  |  |  |  |  | IC50 [5]: 0.9 µM |
| NC(Cc1ccc(Cl)cc1)Cc1ccc(Cl)cc1 |  |  |  |  | 5.01 | 0.158 | 25.1 |  |  | Activity (PBMC): Toxic |
| O=C(Cc1ccc2c(c1)OCO2)Cc1ccc2c(c1)OCO2 | > 10000 | 3160 | 1260 | 5010 | 251 | 100 | 158 |  |  |  |
| O=[N+]([O-])/C(=C\c1ccc2c(c1)OCO2)Cc1ccc2c(c1)OCO2 | 15.8 | 1 | 7.94 | 12.6 | 31.6 | 3.16 | 50.1 | 36 | 15 | Activity [11]: 30%; Activity (MUTU-I [12]): Active; Activity (MUTU-I [13]): Active; Activity (MUTU-I [14]): Active; Activity (MUTU-I [15]): Active; Activity (MUTU-I [16]): Active; Activity (MUTU-I [17]): Active; inhibition [18]: inactive; inhibition (Tubulin (Homo sapiens)): inactive; Activity (MUTU-I [19]): Active |
| O=CNC(Cc1ccc2c(c1)OCO2)Cc1ccc2c(c1)OCO2 | > 10000 | 15.8 | > 10000 | 1580 | 224 | 63.1 | 158 | 55 | 18 |  |
| CSc1ccc(C/C(=C/c2ccc(Cl)cc2)[N+](=O)[O-])cc1 |  |  |  |  | 20 | 3.16 | 7.94 |  |  |  |
| CSc1ccc(CC(N)Cc2ccc(SC)cc2)cc1 | 20 | 25.1 | 20 | 31.6 | 12.6 | 12.6 | 25.1 | 98 | 50 | Activity (PBMC): Toxic; IC50 [5]: 2.5 µM |
| NC(Cc1ccc2c(c1)OCO2)Cc1ccc2c(c1)OCO2 | 31.6 | 15.8 | 25.1 | 31.6 | 31.6 | 50.1 | 251 | 77 | 44 | IC50 [5]: 1.6 µM |
| COc1ccc(CC(Cc2ccc(OC)cc2)NC=O)cc1 | > 10000 | 1580 | 31.6 | 3980 | 316 | 200 | 200 | 18 | 8 |  |
| CSc1ccc(CC(C)N)cc1 (configuration not stated) [4-METHYLTHIOAMPHETAMINE] | 631 | 316 | 20 | 25.1 |  |  |  |  |  | IC50 [5]: 0.2 µM |
| O=[N+]([O-])/C(=C\c1ccc(Cl)cc1)Cc1ccc(Cl)cc1 |  |  |  |  | 2.51 | 1 | 12.6 | 23 | 0 | Activity [11]: 41%; Activity (MUTU-I [12]): Active; Activity (MUTU-I [13]): Active; Activity (MUTU-I [14]): Active; Activity (MUTU-I [15]): Active; Activity (MUTU-I [16]): Active; Activity (MUTU-I [17]): Active; inhibition [18]: inactive; inhibition (Tubulin (Homo sapiens)): inactive; Activity (MUTU-I [19]): Active |
